# Screening data as filed in PubChem BioAssay.
# This is a sample that favours compounds with a hit; in the whole collection about 5.1% have one here.
# STAT1 blocker: reduces IFN-gamma driven STAT1 reporter signal | NIH 3T3 STAT1-luciferase reporter, luminescence | inhibition, % at 5.5 µM | 200,000 compounds, 0.35% hits;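 active means inhibition above a set limit, the mean inhibition across all tested compounds plus 3 SD, cut at about 34% in these data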;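 further: 0% = IFN-gamma with DMSO and 100% = IFN-gamma with 300 µM nifuroxazide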
# APP 5'UTR act: activates APP 5'UTR luciferase reporter. SH-SY5Y APP 5'UTR luciferase reporter, luminescence; zero percent = DMSO vehicle wells. activation, % at 2 µM. 190,000 compounds, 1% hits;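 active means activation above a set limit, based on mean plus 3 SD of controls, cut at about 140% in these data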
# STAT1 act-1: STAT1 signaling activation; NIH 3T3 STAT1-luciferase reporter, IFN-gamma, luminescence; 100% = IFN-gamma alone, no compound; activation (% of control), % at 5.5 µM; 200,000 compounds, 2.6% hits;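 active means activation above the screen-wide mean activation plus 3 SD, cut at about 130% in these data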;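 further: raw ratio to IFN-gamma control signal so 100% means no change and 0% no light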
# STAT3 inh: STAT3 signaling inhibition; U3A cells, IL-6 STAT3-luciferase reporter, luminescence; host cell line lacks STAT1; inhibition, % at 5.5 µM; 190,000 compounds, 0.89% hits;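 active means inhibition above the mean inhibition across all screened compounds plus 3 SD, cut at about 44% in these data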;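 further: 0% = DMSO only wells and 100% = 100 µM nifuroxazide control wells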
# STAT3 act-1: increases IL-6 driven STAT3 reporter signal. U3A cells, IL-6 STAT3-luciferase reporter, luminescence; 100% = signal with IL-6 EC80 alone. activation (% of control), % at 5.6 µM. 190,000 compounds, 0.91% hits. AID 871;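 active means activation above the screen-wide mean of compound activation plus 3 SD, cut at about 130% in these data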;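 further: 0% = background luminescence of wells with medium and substrate only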
#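 Detection: reporter luminescence signal / Assay system: STAT1-lacking human U3A cells, STAT3 luciferase reporter / Incubation: compound pre-incubation 1 h before IL-6, then 6 h stimulation at 37 °C / Control set: IL-6-only high control / Read-out: % activation relative to IL-6 control / Probe or stimulus: Interleukin-6, 33 ng/mL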
# NF-kB neuron act: raises NF-kB expression in human neuronal cells. NF-kB reporter expression; active compounds read high. 190,000 compounds, 1.6% hits. fold change at 12.5 µM. AID 1239; in the data active means fold change above about 3.3
# STAT3 act-2: STAT3 activation, confirmation assay | AID 1267 | U3A STAT3-luciferase reporter, IL-6 potentiation, luminescence; U3A cells lack STAT1; 100 means same as IL-6 alone | shares compounds with STAT3 act-1 | potentiation (% of control), % at 5.7 µM | 1,200 compounds, 64% hits;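 active means percent activation of the STAT3 luciferase reporter above a set limit taken from the earlier primary screen, cut at about 130% in these data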;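 further: 0% = background signal of medium plus substrate and 100% = median of IL-6 with DMSO wells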
# NFkB act 2: NF-kappaB activation in STAT3 activator counter-screen; 1,200 compounds, 11% hits; human cells, NF-kappaB reporter activation; AID 1309; shares compounds with STAT3 act-1; activation (% of control), % at 5.7 µM; in the data active means activation above about 120%;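 further: reporter induced by TNF-alpha stimulation; 100% = median of stimulated DMSO wells and 0% = no signal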
# STAT1 act-2: STAT1 activation in STAT3 activator counter-screen; 1,200 compounds, 13% hits; activation (% of control), % at 5.7 µM; NIH 3T3 STAT1-luciferase reporter, IFN-gamma, luminescence; AID 1318; shares compounds with STAT3 act-1;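 active means activation above the solvent-only control well mean plus 3 SD, set per screening run, cut at about 120% in these data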;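 further: 100% = IFN-gamma with DMSO median signal so 100% means no change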
# The depositor's hits bear a star; · = no result given.
SMILES,STAT1 blocker,APP 5'UTR act,STAT1 act-1,STAT3 inh,STAT3 act-1,NF-kB neuron act,STAT3 act-2,NFkB act 2,STAT1 act-2
Cc1ccc(NC(=O)c2cnc(N3CCN(c4ccccn4)CC3)c3ccccc23)c(Br)c1,8.4,-3.0,91.3,-51.6,142.7*,0.48,126.0,113.2,108.5
CCC(=O)Nc1cc(SCCO)cc([N+](=O)[O-])c1,1.8,-3.8,98.4,1.3,100.1,1.68,·,·,·
COC(=O)Nc1ccc(OCc2ccccc2)cc1,-28.1,75.3,126.1,-0.9,102.4,2.06,·,·,·
O=C(N/N=C/C=C/c1ccccc1)c1n[nH]c2c1CCC2,-18.2,-60.5,116.7,-5.1,102.8,1.32,·,·,·
Cn1c2ccccc2c2cc(C(=O)NNS(=O)(=O)c3ccc(F)cc3)sc21,1.2,-9.3,98.9,-41.5,136.0*,1.16,126.9,95.8,103.0
CC1CCN(C(=O)Cn2c(=O)n(CCc3ccccc3)c(=O)c3ccccc32)CC1,12.6,17.3,88.3,-46.7,140.3*,0.4,138.4*,101.5,83.4
Cc1cc2cc3c(cc2nc1SCC(=O)Nc1nc(C)c(C)s1)OCO3,8.3,0.3,92.6,-81.7,168.7*,1.29,133.0*,103.2,103.0
O=C(/C=C/c1ccccc1)c1ccccc1,-12.8,10.9,111.6,-1.2,103.2,1.52,·,·,·
O=C(N/N=C/c1c[nH]c2ccc(Br)cc12)c1ccc2c(c1)OCO2,-6.0,18.7,105.5,13.4,90.9,0.87,·,·,·
c1ccc2c(c1)[nH]c1c(N3CCOCC3)ncnc12,20.5,4.1,81.3,-41.3,139.8*,0.69,134.0*,94.1,72.9
CC(C)C(OC(=O)c1cccs1)C(=O)NCc1ccccc1 (stereo unspecified),1.8,19.0,97.9,4.2,101.2,1.21,·,·,·
COc1ccc(C2CC3(CC(C)(C)NC(=S)N3)Oc3cc(O)cc(C)c32)cc1 (stereo unspecified),-6.0,9.8,105.4,-329.5,362.9*,0.99,267.6*,109.8,106.0
O=C(Nc1cccc(Cl)c1)c1ccc2c(c1)SC1=NS(=O)(=O)CCN12,10.6,17.8,89.1,3.2,101.2,1.05,·,·,·
Cc1ccccc1NC(=O)c1cc(C(=O)c2cc(Cl)ccc2O)cn(-c2ccccc2C)c1=O,-23.3,12.8,120.6,-5.3,108.1,0.6,·,·,·
CSc1cccc(NC(=O)c2cnccn2)c1,-6.6,3.0,106.1,15.5,90.5,1.51,·,·,·
c1ccc(-c2ccccc2OCCOCCN2CCc3ccccc3C2)cc1,21.1,12.4,79.2,-28.7,137.9*,0.99,127.3,106.8,89.0
NNC(=O)C1CC1c1ccc(Cl)cc1 (stereo unspecified),-2.3,-3.1,101.7,-6.8,106.8,1.06,·,·,·
COc1ccccc1C(CCNS(=O)(=O)c1ccc(C)cc1)c1ccco1 (stereo unspecified),2.4,-4.5,97.8,-2.6,105.4,0.82,·,·,·
Nn1c(=O)[nH]c2c([nH]c3ccccc32)c1=O,17.8,1.6,83.1,-44.9,147.1*,1.02,151.6*,102.5,89.9
COc1ccc(Cl)cc1NC(=O)C1CCCO1 (stereo unspecified),0.5,-11.6,99.5,7.2,97.2,1.05,·,·,·
CCOC(=O)c1[nH]c2ccccc2c1NC(=S)Nc1cccc(C)c1C,14.4,50.6,87.0,-74.2,163.7*,1.12,155.7*,111.0,91.2
COc1ccc(S(=O)(=O)N2CCN(Cc3ccccc3)CC2)cc1,-4.8,-8.0,104.4,-39.5,137.7*,1.25,104.8,103.5,100.5
Cc1cccc2sc(NNC(=O)c3cc(-c4cccs4)nc4ccccc34)nc12,12.1,-15.7,89.0,-24.7,121.2,0.97,·,·,·
